The source of these data is ChEMBL document CHEMBL1135725, “N-Aryl N'-hydroxyguanidines, a new class of NO-donors after selective oxidation by nitric oxide synthases: structure-activity relationship” (J Med Chem, 2002).

Format in all cases: functional
Details in all cases: Mus musculus

Substrate in data set [1]: Cc1ccc(NC(=N)NO)cc1
Briefly: (§1) Kinetic constant for NO formation during oxidation by NADPH and molecular Oxygen with NOS II. In a few lines:
(§2)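 Recombinant NOS II (E. coli-expressed, purified) assayed at 37 °C in 50 mM HEPES pH 7.4 with 1 mM NADPH, 100 μM BH4, 5 mM DTT, SOD and catalase (100 U/mL each), and 12-15 μM oxyhemoglobin. Substrate was varied from 5 μM to 2.5 mM. Enzyme level was set to keep oxyhemoglobin conversion below 30%. Kinetic constants come from the initial methemoglobin formation rate at 401 nm; three to four experiments.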

Substrate in data set [2]: COc1ccc(NC(=N)NO)cc1
The data set is described as §1. In a few lines: as §2

Substrate in data set [3]: N/C(=N/c1ccsc1)NO
Described as §1. In a few lines: as §2

Substrate in data set [4]: N/C(=N/c1ccc(F)cc1)NO
The data set is described as §1. The gist of the method: as §2

Substrate in data set [5]: N/C(=N/c1ccc(O)cc1)NO
The description is as §1. In a few lines:
as §2

Substrate in data set [6]: N=C(NO)Nc1ccccc1
The description is as §1. In a few lines: as §2

B1: Nitric oxide synthase, inducible (Mus musculus), P29477 (protein)
chain: MACPWKFLFKVKSYQSDLKEEKDINNNVKKTPCAVLSPTIQDDPKSHQNGSPQLLTGTAQNVPESLDKLHVTSTRPQYVRIKNWGSGEILHDTLHHKATSDFTCKSKSCLGSIMNPKSLTRGPRDKPTPLEELLPHAIEFINQYYGSFKEAKIEEHLARLEAVTKEIETTGTYQLTLDELIFATKMAWRNAPRCIGRIQWSNLQVFDARNCSTAQEMFQHICRHILYATNNGNIRSAITVFPQRSDGKHDFRLWNSQLIRYAGYQMPDGTIRGDAATLEFTQLCIDLGWKPRYGRFDVLPLVLQADGQDPEVFEIPPDLVLEVTMEHPKYEWFQELGLKWYALPAVANMLLEVGGLEFPACPFNGWYMGTEIGVRDFCDTQRYNILEEVGRRMGLETHTLASLWKDRAVTEINVAVLHSFQKQNVTIMDHHTASESFMKHMQNEYRARGGCPADWIWLVPPVSGSITPVFHQEMLNYVLSPFYYYQIEPWKTHIWQNEKLRPRRREIRFRVLVKVVFFASMLMRKVMASRVRATVLFATETGKSEALARDLATLFSYAFNTKVVCMDQYKASTLEEEQLLLVVTSTFGNGDCPSNGQTLKKSLFMLRELNHTFRYAVFGLGSSMYPQFCAFAHDIDQKLSHLGASQLAPTGEGDELSGQEDAFRSWAVQTFRAACETFDVRSKHHIQIPKRFTSNATWEPQQYRLIQSPEPLDLNRALSSIHAKNVFTMRLKSQQNLQSEKSSRTTLLVQLTFEGSRGPSYLPGEHLGIFPGNQTALVQGILERVVDCPTPHQTVCLEVLDESGSYWVKDKRLPPCSLSQALTYFLDITTPPTQLQLHKLARFATDETDRQRLEALCQPSEYNDWKFSNNPTFLEVLEEFPSLHVPAAFLLSQLPILKPRYYSISSSQDHTPSEVHLTVAVVTYRTRDGQGPLHHGVCSTWIRNLKPQDPVPCFVRSVSGFQLPEDPSQPCILIGPGTGIAPFRSFWQQRLHDSQHKGLKGGRMSLVFGCRHPEEDHLYQEEMQEMVRKRVLFQVHTGYSRLPGKPKVYVQDILQKQLANEVLSVLHGEQGHLYICGDVRMARDVATTLKKLVATKLNLSEEQVEDYFFQLKSQKRYHEDIFGAVFSYGAKKGSALEEPKATRL
On to B1, for which the Km in data set [1] worked out at 1100 µM; in data set [2], 2600 µM; in data set [3], 25 µM; in data set [4], 300 µM; in data set [5] it was 425 µM; in data set [6] it was 270 µM.

What is called Km is the concentration of substrate that gives half-maximal velocity.
